# ChEMBL document CHEMBL2311246 (Bioorg Med Chem, 2013)
# pIC50: −log10 of the molar value. Calls of active or inactive are those of the source. The rule behind the calls is not given here.
# Columns and labels:
# DU-145 = test: Antiproliferative activity against human DU145 cells after 72 hrs after ATPlite kit assay; format: functional, cell-based; conditions: DU-145, 72 h
# In short: (§1)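 10,000 cells per well plated, incubated overnight, then exposed to increasing compound concentrations for 72 h. Viability read by ATPlite luminescence. IC50 obtained by linear regression. Prostate lines (DU145, PC-3, LNCaP) are ATCC stocks. LNCaP culture was modified from the earlier method.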
# PC-3 = test: Antiproliferative activity against human PC3 cells after 72 hrs after ATPlite kit assay; format: functional, cell-based; conditions: PC-3, 72 h; in short: as §1
# LNCaP = test: Antiproliferative activity against human LNCAP cells after 72 hrs after ATPlite kit assay; format: functional, cell-based; in short: as §1
# [1] = Antiproliferative activity against human Huh7.5.1 cells after 72 hrs after ATPlite kit assay; format: functional, cell-based; conditions: Huh-7, 72 h; in short: as §1
# Hepatitis C virus [2] = test: Antiviral activity against HCV JFH1 infected in human Huh7.5.1 cells assessed as reduction in viral proteins at non-cytotoxic concentration after 72 hrs post compound dose by Western blotting method; format: functional, organism-based; conditions: Hepacivirus hominis, Huh-7
# Cytochrome P450 2C9 = Cytochrome P450 2C9 (Homo sapiens, UniProt P11712); test: Inhibition of CYP2C9 in pooled human liver microsomes assessed as reduction in enzyme-mediated (S)-warfarin 7-hydroxylation by HPLC/MS-MS method; format: ADME, Microsome
# In short: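 Pooled HLM (0.1 mg/mL microsomal protein) incubated with (S)-warfarin 4 µM and compound at 1, 10 or 100 µM in 100 mM potassium phosphate, pH 7.4. Vehicle controls held 0.75% MeOH (v/v). Sulfaphenazole 1 µM served as positive control. 7-Hydroxywarfarin measured by HPLC/MS-MS. Means ± SD of triplicate incubations; two-way ANOVA with Tukey post hoc test.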
# Hepatitis C virus [3] = test: Antiviral activity against HCV JFH1 infected in human Huh7.5.1 cells assessed as reduction in viral proteins after 72 hrs post compound dose by Western blotting method; format: functional, organism-based, Hepacivirus hominis; conditions: JFH1, Huh-7, 72 h
# Sequence of Cytochrome P450 2C9 (P11712 whole entry): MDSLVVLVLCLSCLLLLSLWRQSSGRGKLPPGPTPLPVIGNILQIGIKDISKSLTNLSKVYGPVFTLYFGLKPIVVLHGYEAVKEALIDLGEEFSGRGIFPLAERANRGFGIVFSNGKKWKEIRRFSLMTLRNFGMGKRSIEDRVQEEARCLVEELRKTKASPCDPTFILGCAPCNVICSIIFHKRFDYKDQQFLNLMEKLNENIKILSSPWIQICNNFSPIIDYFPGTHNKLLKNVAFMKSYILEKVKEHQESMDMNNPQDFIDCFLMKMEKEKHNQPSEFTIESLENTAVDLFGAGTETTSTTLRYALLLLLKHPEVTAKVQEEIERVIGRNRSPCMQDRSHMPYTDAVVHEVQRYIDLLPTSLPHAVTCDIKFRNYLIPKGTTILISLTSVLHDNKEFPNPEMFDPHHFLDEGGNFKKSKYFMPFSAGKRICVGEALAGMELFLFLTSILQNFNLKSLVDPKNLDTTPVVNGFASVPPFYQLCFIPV
pIC50 (DU-145),pIC50 (PC-3),pIC50 (LNCaP),"inhibition (INH) (Cytochrome P450 2C9; human, microsomes)",pIC50 (Cytochrome P450 2C9),pIC50 (Hepatitis C virus [3]),SMILES,pIC50 [1],Activity (Hepatitis C virus [2])
4.77,4.66,4.70,,,,COC[C@@H]1Oc2ccc([C@H]3Oc4cc(OC)cc(O)c4C(=O)[C@@H]3O)cc2O[C@H]1c1ccc(OC)c(OC)c1,,
4.62,4.84,4.52,Not Active,,,COC[C@@H]1Oc2ccc([C@H]3Oc4cc(OC)cc(OC)c4C(=O)[C@@H]3O)cc2O[C@H]1c1ccc(OC)c(OC)c1,4.81,Active
4.21,4.22,4.16,,5.09,4.40,COc1cc([C@@H]2Oc3cc([C@H]4Oc5cc(O)cc(O)c5C(=O)[C@@H]4O)ccc3O[C@H]2CO)ccc1O [SILYBIN B],4.25,
4.71,4.77,4.70,,,,COc1cc(O)c2c(c1)O[C@H](c1ccc3c(c1)O[C@@H](c1ccc(O)c(OC)c1)[C@H](CO)O3)[C@@H](O)C2=O,4.88,Active
4.33,4.44,4.39,,,,COc1cc(OC)c2c(c1)O[C@H](c1ccc3c(c1)O[C@@H](c1ccc(OC)c(OC)c1)[C@H](CO)O3)[C@@H](O)C2=O,4.59,Active
5.00,5.09,4.95,,,,COc1cc(O)c2c(c1)O[C@H](c1ccc3c(c1)O[C@@H](c1ccc(OC)c(OC)c1)[C@H](CO)O3)[C@@H](O)C2=O,4.87,Active
